ChEMBL document CHEMBL1125477, “Highly potent and selective heptapeptide antagonists of the neurokinin NK-2 receptor” (J Med Chem, 1992)
Square brackets hold non-standard residues; d marks the D form. Peptide text beside a SMILES is read from it. * marks the point of attachment. Nle = CCCC[C@H](N)C(=O)O; Bz = O=C(c1ccccc1)*

What was measured:
[1] = biological target: Substance-P receptor (Cavia porcellus) (UniProt P30547); assay: Compound was evaluated for antagonism of contractile response of guinea pig ileum longitudinal smooth muscle (GPI) at Tachykinin receptor 1; type: functional, tissue-based
Procedure, shortened: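 Isolated longitudinal smooth muscle of ileum from male Dunkin-Hartley guinea-pigs (300–600 g), killed by concussion and exsanguination. Contraction to SP methyl ester (NK-1 agonist). At least two control agonist curves, then one antagonist concentration per preparation. Concentration-ratio read graphically at half-maximal response. pK_B = log(CR−1) − log[antagonist]. Mean ± SE over four to eight tissues.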

[2] = biological target: T1, Substance-K receptor (Rattus norvegicus) (UniProt P16610); assay: Compound was evaluated for antagonism of contractile response of rat colon muscularis mucosae (RC) at Tachykinin receptor 2; type: functional, tissue-based; conditions: Muscularis mucosa
T1 sequence (whole entry): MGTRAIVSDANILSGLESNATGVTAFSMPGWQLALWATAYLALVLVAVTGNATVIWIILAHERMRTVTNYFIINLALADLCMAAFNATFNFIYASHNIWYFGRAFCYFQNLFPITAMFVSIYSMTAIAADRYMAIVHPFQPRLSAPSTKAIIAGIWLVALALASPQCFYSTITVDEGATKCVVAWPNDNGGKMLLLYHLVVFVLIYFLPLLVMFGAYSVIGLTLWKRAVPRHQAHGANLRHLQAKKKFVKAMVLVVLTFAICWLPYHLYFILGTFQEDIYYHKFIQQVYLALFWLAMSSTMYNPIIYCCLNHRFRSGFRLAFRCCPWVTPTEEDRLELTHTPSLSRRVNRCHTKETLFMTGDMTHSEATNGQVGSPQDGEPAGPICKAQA
Procedure, shortened: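 Colon muscularis mucosae from male AHA rats (250–500 g), killed by concussion and exsanguination. Contraction to neurokinin A (NK-2). At least two control agonist curves, then a single antagonist concentration per tissue. Equiactive agonist concentration-ratio taken at half-maximal response. pK_B = log(CR−1) − log[antagonist]. Mean ± SE over four to eight preparations.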

[3] = biological target: T2, Neuromedin-K receptor (Rattus norvegicus) (UniProt P16177); assay: Compound was evaluated for antagonism of contractile response of rat portal vein at Tachykinin receptor 3; type: functional
T2 sequence (whole entry): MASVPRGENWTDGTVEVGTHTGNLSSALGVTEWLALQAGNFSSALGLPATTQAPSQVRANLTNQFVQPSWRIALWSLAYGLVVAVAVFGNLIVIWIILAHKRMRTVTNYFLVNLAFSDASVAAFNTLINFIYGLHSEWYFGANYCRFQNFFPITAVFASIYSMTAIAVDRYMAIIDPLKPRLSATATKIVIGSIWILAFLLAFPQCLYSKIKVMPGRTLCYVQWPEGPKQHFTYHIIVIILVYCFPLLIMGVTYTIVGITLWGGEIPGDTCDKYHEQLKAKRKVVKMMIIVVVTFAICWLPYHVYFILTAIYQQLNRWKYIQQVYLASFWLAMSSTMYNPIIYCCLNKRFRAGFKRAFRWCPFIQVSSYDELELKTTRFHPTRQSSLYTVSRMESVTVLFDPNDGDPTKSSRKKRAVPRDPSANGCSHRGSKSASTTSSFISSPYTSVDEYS
Procedure, shortened: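 Everted portal vein from male AHA rats (250–500 g). Contraction to senktide (NK-3). Agonist curves were repeated at least twice before exposure to one antagonist concentration per preparation. Concentration-ratio estimated graphically at the half-maximal level. pK_B = log(CR−1) − log(molar antagonist). Mean ± SE of four to eight tissues.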

Sequence of Substance-P receptor (Cavia porcellus) (P30547 whole entry): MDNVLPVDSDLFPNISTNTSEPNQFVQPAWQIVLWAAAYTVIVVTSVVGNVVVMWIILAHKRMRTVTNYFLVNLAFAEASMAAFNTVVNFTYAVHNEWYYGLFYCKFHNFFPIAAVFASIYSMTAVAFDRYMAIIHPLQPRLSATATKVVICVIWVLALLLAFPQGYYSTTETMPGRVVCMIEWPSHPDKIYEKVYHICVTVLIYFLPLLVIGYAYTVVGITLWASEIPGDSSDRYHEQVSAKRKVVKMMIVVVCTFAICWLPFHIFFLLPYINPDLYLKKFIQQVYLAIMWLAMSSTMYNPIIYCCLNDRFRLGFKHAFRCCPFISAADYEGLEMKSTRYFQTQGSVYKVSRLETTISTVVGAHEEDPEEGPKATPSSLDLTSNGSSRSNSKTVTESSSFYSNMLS

SMILES	pKB [1]	pKB [2]	pKB [3]
CCCC[C@H](NC(=O)[C@@H]1CCCN1C(=O)[C@H]1CCCN1C(=O)[C@H](Cc1ccccc1)NC(=O)[C@@H](Cc1c[nH]c2ccccc12)NC(=O)[C@H](C)NC(=O)[C@H](CCC(N)=O)NC(=O)OC(C)(C)C)C(N)=O	5.6	7.9	5.1
CCCC[C@H](NC(=O)[C@@H]1CCCN1C(=O)[C@H]1CCCN1C(=O)[C@H](Cc1ccccc1)NC(=O)[C@@H](Cc1c[nH]c2ccccc12)NC(=O)[C@H](C)NC(=O)[C@H](CCC(N)=O)NC(=O)c1ccccc1)C(N)=O	6.6	8.8	5.6
CCCC[C@H](NC(=O)[C@@H]1CCCN1C(=O)[C@H]1CCCN1C(=O)[C@H](Cc1ccccc1)NC(=O)[C@@H](Cc1c[nH]c2ccccc12)NC(=O)[C@H](C)NC(=O)[C@H](C)NC(=O)c1ccccc1)C(N)=O (Bz-AA[dW]F[dP]P[Nle]-NH2)	6.4	9.6	6
CCCC[C@H](NC(=O)[C@@H]1CCCN1C(=O)[C@H]1CCCN1C(=O)[C@H](Cc1ccccc1)NC(=O)[C@@H](Cc1c[nH]c2ccccc12)NC(=O)[C@H](C)NC(=O)[C@H](C)NC(=O)OC(C)(C)C)C(N)=O	5.5	9.3	4.7
